The list is not random: actives were taken first. Their share in the collection is about 1.9%.
Furin inh: inhibitors of human furin | P09958 | purified furin, fluorogenic substrate cleavage | inhibition, % at 20 µM or 30 µM | actives 0.061% (n = 220,000); in the data active = inhibition above about 25%
Target sequence (P09958 108-714 limits assumed): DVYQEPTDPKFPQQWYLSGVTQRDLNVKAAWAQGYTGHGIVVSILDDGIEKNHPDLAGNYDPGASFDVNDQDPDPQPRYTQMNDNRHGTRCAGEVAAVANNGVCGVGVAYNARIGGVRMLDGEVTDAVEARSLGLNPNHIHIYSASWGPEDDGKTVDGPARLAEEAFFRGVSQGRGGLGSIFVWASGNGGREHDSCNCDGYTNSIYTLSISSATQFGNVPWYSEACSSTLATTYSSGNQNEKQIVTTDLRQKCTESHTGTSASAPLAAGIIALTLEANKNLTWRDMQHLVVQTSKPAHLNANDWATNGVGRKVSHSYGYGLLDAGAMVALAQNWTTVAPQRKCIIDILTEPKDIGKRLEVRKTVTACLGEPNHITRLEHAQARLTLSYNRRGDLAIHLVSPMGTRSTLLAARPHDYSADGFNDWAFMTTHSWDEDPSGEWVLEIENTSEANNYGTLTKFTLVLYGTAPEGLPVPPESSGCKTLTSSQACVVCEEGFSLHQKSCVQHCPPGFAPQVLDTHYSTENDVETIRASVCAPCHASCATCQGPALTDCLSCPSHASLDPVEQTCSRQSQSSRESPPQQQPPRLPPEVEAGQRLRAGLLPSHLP
Insulin prom up: MIN6 insulin promoter up-regulation. MIN6 insulin promoter-GFP reporter, high-content imaging; stronger effect = higher value. AID 1625. z-score at 5 µM. actives 0.3% (n = 190,000);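 active = z-score above 3 at 5 µM with at least 500 cells counted in the well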
MT stabilizer: microtubule stabilizers in HeLa cells; actives 0.83% (n = 200,000); % tubulin-high responders, % at 10 µM; HeLa tubulin immunostaining HCS, 24 h; share of cells brighter than vehicle mean+2SD; AID 2205;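 active = plate Z-score above 3 for both tubulin-high and condensed-nucleus cell shares, with cell loss under 80%, at 10 µM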;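 note: anti alpha tubulin signal scored within the nucleus-defined area of each cell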
Autophagy mod: autophagy modulation, high-content screen; MEF GFP-LC3 puncta imaging; test concentration mostly 10 µM; calls only at 10 µM (by protocol); actives 0.98% (n = 190,000); AID 463193;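 active = percentage of spot-positive cells more than 3 SD above its plate mean, without a fluorescence outlier flag or 80% toxicity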
bCat nuc transl: beta-catenin nuclear translocation modulation | nuclear translocation activity, % at 5 µM | HeLa beta-catenin nuclear translocation, immunofluorescence imaging | actives 0.3% (n = 190,000);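 active = nuclear translocation activity above 50% at 5 µM, with a well cell count of 50 or more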;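 note: per-cell ratio of nuclear to cytoplasmic median beta-catenin stain intensity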
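Read-out: Nuclear/cytoplasmic beta-catenin signal ratio, % activation | Assay system: Human HeLa cell line | Times: 24 h compound exposure at 37°C, 5% CO2 | Signal: Fluorescence imaging of beta-catenin antibody stain plus DAPI | Dosing: 5 µM primary, 0.02–20 µM confirmation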
HSV replic up: HSV replication enhancement; HSV replication augmentation in cells, fold increase; maximum fold increase; actives 0.005% (n = 220,000); in the data active = maximum fold increase above about 1.5; tested in PC3 cells
Numbers stand for hits; - = inactive; ? = inconclusive; . = not tested or not shown; + = active, no number.

SMILES | Furin inh | Insulin prom up | MT stabilizer | Autophagy mod | bCat nuc transl | HSV replic up
C=COC(=O)CSc1nc(-c2cccs2)ccc1C#N | - | - | - | - | - | -
O=C(Nc1cc(F)cc(F)c1)c1ccc(NCCc2ccccc2)c([N+](=O)[O-])c1 | - | . | - | - | - | -
CC(=O)NC(=S)Nc1ccc(S(=O)(=O)N(C)Cc2ccccc2)cc1 | - | - | - | - | - | -
N#Cc1sc2nc(-c3cccs3)cc(-c3ccc(Cl)cc3)c2c1N | - | - | - | + | - | -
O=C(N=Nc1c(O)[nH]c2ccc(Br)cc12)c1ccccc1-n1cccc1 | - | - | - | - | 154 | .
CC1CCN(C(=O)c2ccc(SCc3ccccc3F)c([N+](=O)[O-])c2)CC1 | - | - | - | - | - | -
C=CCN(c1ccccc1)S(=O)(=O)c1cccc(C(=O)OCC(=O)NCCOC)c1 | - | - | . | . | - | -
CC(=O)c1ccc(N2CCN(C(=O)C3CCC3)CC2)cc1 | - | - | - | + | . | -
Cc1ccc(Nc2cc(-c3ccccc3)nc3ncnn23)cc1 | - | - | . | . | - | -
Cc1ccc(NC(=O)Cn2cccc2)cc1 | - | - | - | - | - | -
Cc1cnc(CN2CCCC(C(=O)c3ccc4c5c(cccc35)CC4)C2)[nH]1 (centres undefined) | - | - | - | + | - | -
Cn1c(-c2c(N)n(-c3ccccc3)c3nc4ccccc4nc23)nc2ccccc21 | - | - | - | + | - | -
COc1cc(/C=C/C(=O)O)cc(S(=O)(=O)Nc2ccccc2Oc2ccccc2)c1OC | - | - | . | . | - | -
CCOc1ccccc1C(=O)Nc1ccsc1C(=O)OC | - | - | 28 | - | 57 | -
O=C(CSc1nnc2ccccn12)Nc1ccc(S(=O)(=O)N2CCOCC2)cc1 | - | - | - | - | - | -
CCOC(=O)C1=C(O)/C(=C/c2cn(CC(=O)NCC3CCCO3)c3ccccc23)SC1=Nc1ccc(C)cc1 (centres undefined) | - | . | - | + | . | -
COc1ccccc1OCC(O)Cn1c(=N)n(CCN2CCCCC2)c2ccccc21 (centres undefined) | - | - | - | + | . | -
Cc1c(Cl)cccc1NC(=S)N(Cc1cccs1)C1CCCC1 | - | - | - | - | - | -
O=C(Nc1nccs1)c1ccc(S(=O)(=O)N2CCOCC2)cc1 | - | - | - | - | - | -
O=C1C=C(c2ccc(F)nc2)CCC1 | . | . | . | . | . | -
Cc1ccc(C(=O)c2cc([N+](=O)[O-])ccc2N2CCCCC2)cc1C | - | - | - | - | 78 | -
CCOC(=O)C(=O)N(CC)C1CCS(=O)(=O)C1 (centres undefined) | - | - | . | . | - | -
COCCCN1C(=O)c2[nH]nc(-c3ccccc3O)c2C1c1ccc(Cl)cc1 (centres undefined) | - | - | 44 | - | - | -
CCOc1ccc(C(=O)Nc2ccc(NC(=O)c3ccco3)c(Cl)c2)cc1Cl | - | - | - | + | . | .
CCCNC(=O)C12CCC(C)(c3nc4cc(C)c(C)cc4nc31)C2(C)C (centres undefined) | - | - | - | - | - | -
SMILES | Furin inh | Insulin prom up | MT stabilizer | Autophagy mod | bCat nuc transl | HSV replic up
O=C(CCCOc1ccc(Cl)cc1Cl)N/N=C/c1ccccc1 | - | - | - | - | - | -
Cc1cc(C(F)(F)F)c(C#N)c(SCC(=O)Nc2nc3cc(Br)ccc3s2)n1 | - | . | - | + | - | ?
Nc1nonc1-c1nc2ccccc2n1Cc1ccccc1 | - | - | - | + | . | -
COC(=O)c1c(C)oc2ccc(N(C(=O)c3ccncc3)S(=O)(=O)c3ccc(C)cc3C)cc12 | - | - | 14.1 | - | - | -
C/C(=N/NC(=O)c1cccs1)c1cccs1 | - | . | . | . | - | -
Cc1cc(NC(c2ccc(Cl)cc2)c2ccc3cccnc3c2O)no1 (centres undefined) | - | . | - | + | . | -
CCc1ccc(-c2nc(C(N)=O)c3[nH]c(=O)n(-c4ccccc4OC)c3n2)cc1 | - | - | 17.2 | - | - | -
CSC(=S)N/N=C/c1ccccc1 | - | - | - | - | - | -
CCOC(=O)C1=C(C)N=c2s/c(=C\c3ccc(OC(C)=O)cc3)c(=O)n2C1/C=C/c1ccccc1 (centres undefined) | - | - | - | - | - | -
COc1ccc(C2(O)CC3CCC(C2)N3c2nc(C)cc(C)c2C#N)cc1 (centres undefined) | - | - | - | - | - | -
CCCN(CCC)C(=O)Cn1c(=O)c2ccccc2n2c(=S)sc(-c3ccccc3C)c12 | - | - | - | - | . | -
O=C(O)C(Oc1ccc2c3c(c(=O)oc2c1)CCC3)c1ccccc1 (centres undefined) | - | - | - | - | . | -
